Activity calls are given as the source filed them. The calls are words filed in the database; no cut-off is given here.

Assay [1] deals with Toll-like receptor 3 (Homo sapiens) (UniProt O15455). Briefly: Agonist activity at human TLR3 HEK-Blue cells assessed as increase in NFkappaB activation by sAP reporter gene assay. Type of assay: functional, cell-based. The method, boiled down:
(§1)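 HEK293 cells stably transfected with human TLR3, TLR7 or TLR8 plus MD2 and an NF-κB/AP-1-driven secreted alkaline phosphatase reporter (HEK-Blue), kept in selection medium with zeocin and normocin. Cells at ~10^5 cells/ml were grown to confluency and then given graded concentrations of stimuli. Supernatant sAP was read spectrophotometrically at 620 nm with a chromogen in HEK-detection medium.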

The target of assay [2] is T1, Toll-like receptor 7 (Homo sapiens, UniProt Q9NYK1).
T1 sequence (Q9NYK1 whole entry): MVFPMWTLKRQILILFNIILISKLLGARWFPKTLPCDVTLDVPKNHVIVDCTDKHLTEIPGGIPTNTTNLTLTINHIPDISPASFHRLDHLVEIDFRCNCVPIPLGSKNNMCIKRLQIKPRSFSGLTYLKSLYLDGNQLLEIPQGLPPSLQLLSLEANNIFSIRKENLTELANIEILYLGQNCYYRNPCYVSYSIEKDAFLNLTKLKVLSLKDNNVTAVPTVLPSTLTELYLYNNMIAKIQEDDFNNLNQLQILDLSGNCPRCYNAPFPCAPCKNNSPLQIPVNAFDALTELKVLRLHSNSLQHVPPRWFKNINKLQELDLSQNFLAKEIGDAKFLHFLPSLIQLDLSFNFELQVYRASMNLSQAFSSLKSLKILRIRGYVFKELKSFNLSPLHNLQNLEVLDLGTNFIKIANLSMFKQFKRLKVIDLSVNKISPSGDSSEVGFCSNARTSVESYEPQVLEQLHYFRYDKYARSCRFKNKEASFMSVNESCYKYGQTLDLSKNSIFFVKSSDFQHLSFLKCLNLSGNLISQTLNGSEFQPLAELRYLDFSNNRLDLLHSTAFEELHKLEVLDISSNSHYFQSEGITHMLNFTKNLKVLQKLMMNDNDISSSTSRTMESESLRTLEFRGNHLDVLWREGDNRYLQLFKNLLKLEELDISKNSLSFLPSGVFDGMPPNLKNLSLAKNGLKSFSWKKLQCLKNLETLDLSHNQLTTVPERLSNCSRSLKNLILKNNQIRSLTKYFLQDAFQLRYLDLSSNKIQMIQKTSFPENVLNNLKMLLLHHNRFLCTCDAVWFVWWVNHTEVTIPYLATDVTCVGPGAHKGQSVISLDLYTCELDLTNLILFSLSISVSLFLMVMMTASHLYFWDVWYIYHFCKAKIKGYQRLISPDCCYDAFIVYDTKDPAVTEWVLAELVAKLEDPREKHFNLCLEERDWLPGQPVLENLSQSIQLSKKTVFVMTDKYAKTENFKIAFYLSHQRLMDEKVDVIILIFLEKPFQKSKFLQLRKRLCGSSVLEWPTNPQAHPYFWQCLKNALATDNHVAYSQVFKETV
Kind of assay: Agonist activity at human TLR7 expressed in HEK-Blue cells assessed as increase in NFkappaB activation by sAP reporter gene assay. The format is functional, cell-based. The method, boiled down:
as §1

For assay [3], the target named is T2, Toll-like receptor 7 (Homo sapiens) (UniProt Q9NYK1).
T2 sequence (whole entry): T1 sequence (Q9NYK1 whole entry)
Kind of assay: (§2) Antagonist activity at TLR7 in human PBMC assessed as inhibition of gardiquimod-induced TNF-alpha release after 12 hrs by bead array assay. The format is functional. The method, boiled down: (§3)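 Human PBMCs from healthy donors, isolated by Ficoll-Hypaque, 10⁶ cells per aliquot. Cells were incubated 12 h with graded test concentrations plus 10 μg/ml gardiquimod. Supernatants were diluted 1:20 and analytes measured in triplicate by cytokine/chemokine bead array. Three independent experiments.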

The target of assay [4] is T2, Toll-like receptor 7 (Homo sapiens). Briefly: (§4) Antagonist activity at TLR7 in human PBMC assessed as inhibition of gardiquimod-induced IL-1beta release after 12 hrs by bead array assay. Type of assay: functional. The method, boiled down:
as §3

The next assay deals with PBMC. Briefly: Immunostimulatory activity in human PBMC assessed as induction IFN-alpha production after 12 hrs by ELISA. The format is functional, cell-based. The method, boiled down: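 Healthy-donor PBMCs were prepared by Ficoll-Hypaque gradient and aliquoted at 10⁶ cells. Cells were stimulated 12 h with graded test concentrations. Supernatant was diluted 1:20 and IFN-α measured in triplicate by high-sensitivity human IFN-α ELISA.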

Assay [5] deals with T3, Toll-like receptor 8 (Homo sapiens, UniProt Q9NR97).
T3 sequence (Q9NR97 whole entry): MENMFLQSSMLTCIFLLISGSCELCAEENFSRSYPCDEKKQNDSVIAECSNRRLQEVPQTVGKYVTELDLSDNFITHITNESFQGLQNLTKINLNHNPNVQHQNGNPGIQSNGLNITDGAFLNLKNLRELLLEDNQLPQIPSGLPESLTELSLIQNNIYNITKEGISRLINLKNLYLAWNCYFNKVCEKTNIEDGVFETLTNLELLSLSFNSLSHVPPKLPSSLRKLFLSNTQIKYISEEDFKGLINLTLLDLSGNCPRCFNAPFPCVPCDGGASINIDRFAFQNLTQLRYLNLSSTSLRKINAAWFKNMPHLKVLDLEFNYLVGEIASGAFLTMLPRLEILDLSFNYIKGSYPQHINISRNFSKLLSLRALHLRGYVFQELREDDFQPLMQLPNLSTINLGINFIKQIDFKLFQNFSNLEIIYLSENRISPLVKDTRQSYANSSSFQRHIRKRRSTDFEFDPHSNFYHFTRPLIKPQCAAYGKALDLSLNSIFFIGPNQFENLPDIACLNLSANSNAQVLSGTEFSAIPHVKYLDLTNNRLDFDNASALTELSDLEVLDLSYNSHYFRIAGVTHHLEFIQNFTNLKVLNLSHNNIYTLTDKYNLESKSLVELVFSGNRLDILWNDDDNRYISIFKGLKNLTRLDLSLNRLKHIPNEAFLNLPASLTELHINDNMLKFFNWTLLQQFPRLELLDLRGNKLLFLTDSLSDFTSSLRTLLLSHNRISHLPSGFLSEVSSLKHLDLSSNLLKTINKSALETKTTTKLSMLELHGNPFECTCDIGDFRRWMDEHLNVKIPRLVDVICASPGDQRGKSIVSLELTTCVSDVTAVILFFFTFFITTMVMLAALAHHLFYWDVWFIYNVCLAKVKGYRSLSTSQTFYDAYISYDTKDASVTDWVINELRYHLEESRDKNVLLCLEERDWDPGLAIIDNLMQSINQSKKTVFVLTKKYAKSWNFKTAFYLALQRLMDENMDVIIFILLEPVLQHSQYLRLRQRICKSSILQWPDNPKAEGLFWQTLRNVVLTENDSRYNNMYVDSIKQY
Kind of assay: Agonist activity at human TLR8 expressed in HEK-Blue cells assessed as increase in NFkappaB activation by sAP reporter gene assay. The format is functional, cell-based. The method, boiled down: as §1

The target of assay [6] is T1, Toll-like receptor 7. Briefly: Antagonist activity at TLR7 in human PBMC assessed as inhibition of gardiquimod-induced IL-8 release after 12 hrs by bead array assay. Type of assay: functional. The method, boiled down:
as §3

Assay [7] has as its target T3, Toll-like receptor 8. Briefly: Antagonist activity at TLR8 in human PBMC assessed as inhibition of CL075-TNF-alpha release after 12 hrs by bead array assay. Type of assay: functional. The method, boiled down: (§5)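 Ficoll-Hypaque-isolated healthy-donor PBMCs (10⁶ cells) were exposed 12 h to graded test concentrations together with 10 μg/ml CL075. Supernatants were diluted 1:20 and each cytokine or chemokine assayed in triplicate by bead array. Three independent experiments.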

The target in assay [8] is T3, Toll-like receptor 8. Kind of assay: Antagonist activity at TLR8 in human PBMC assessed as inhibition of CL075-induced IL-6 release after 12 hrs by bead array assay. The format is functional. The method, boiled down:
as §5

Assay [9] concerns the target T3, Toll-like receptor 8. Kind of assay: Antagonist activity at TLR8 in human PBMC assessed as inhibition of CL075-induced IL-8 release after 12 hrs by bead array assay. Type of assay: functional. The method, boiled down: as §5
The target of assay [10] is T1, Toll-like receptor 7. Kind of assay: Antagonist activity at TLR7 in human PBMC assessed as inhibition of gardiquimod-induced IL-6 release after 12 hrs by bead array assay. Type of assay: functional. The method, boiled down: as §3
Assay [11] has as its target T1, Toll-like receptor 7. The description is as §2. The format is functional. The method, boiled down: as §3
Assay [12] has as its target T1, Toll-like receptor 7. Described as §4. The format is functional. The method, boiled down: as §3
The target in assay [13] is T1, Toll-like receptor 7. Briefly: Antagonist activity at TLR7 in human PBMC assessed as inhibition of gardiquimod-induced CXCL10 release after 12 hrs by bead array assay. Type of assay: functional. The method, boiled down: as §3
The target in assay [14] is T1, Toll-like receptor 7. Kind of assay: Antagonist activity at TLR7 in human PBMC assessed as inhibition of gardiquimod-induced CCL2 release after 12 hrs by bead array assay. Type of assay: functional. The method, boiled down: as §3
For assay [15], the target named is T3, Toll-like receptor 8. Kind of assay: Antagonist activity at TLR8 in human PBMC assessed as inhibition of CL075-induced IL-1beta release after 12 hrs by bead array assay. The format is functional. The method, boiled down: as §5
Assay [16] concerns the target T3, Toll-like receptor 8. Briefly: Antagonist activity at TLR8 in human PBMC assessed as inhibition of CL075-induced CXCL10 release after 12 hrs by bead array assay. The format is functional. The method, boiled down:
as §5

For assay [17], the target named is T3, Toll-like receptor 8. Briefly: Antagonist activity at TLR8 in human PBMC assessed as inhibition of CL075-induced CCL2 release after 12 hrs by bead array assay. Type of assay: functional. The method, boiled down: as §5
The target in assay [18] is T4, Toll-like receptor 8 (Homo sapiens) (UniProt Q9NR97).
T4 sequence (whole entry): T3 sequence (Q9NR97 whole entry)
Briefly: Inhibition of human TLR8 expressed in HEK-Blue cells by schild plot analysis.

Chain of Toll-like receptor 3 (Homo sapiens) (O15455 whole entry): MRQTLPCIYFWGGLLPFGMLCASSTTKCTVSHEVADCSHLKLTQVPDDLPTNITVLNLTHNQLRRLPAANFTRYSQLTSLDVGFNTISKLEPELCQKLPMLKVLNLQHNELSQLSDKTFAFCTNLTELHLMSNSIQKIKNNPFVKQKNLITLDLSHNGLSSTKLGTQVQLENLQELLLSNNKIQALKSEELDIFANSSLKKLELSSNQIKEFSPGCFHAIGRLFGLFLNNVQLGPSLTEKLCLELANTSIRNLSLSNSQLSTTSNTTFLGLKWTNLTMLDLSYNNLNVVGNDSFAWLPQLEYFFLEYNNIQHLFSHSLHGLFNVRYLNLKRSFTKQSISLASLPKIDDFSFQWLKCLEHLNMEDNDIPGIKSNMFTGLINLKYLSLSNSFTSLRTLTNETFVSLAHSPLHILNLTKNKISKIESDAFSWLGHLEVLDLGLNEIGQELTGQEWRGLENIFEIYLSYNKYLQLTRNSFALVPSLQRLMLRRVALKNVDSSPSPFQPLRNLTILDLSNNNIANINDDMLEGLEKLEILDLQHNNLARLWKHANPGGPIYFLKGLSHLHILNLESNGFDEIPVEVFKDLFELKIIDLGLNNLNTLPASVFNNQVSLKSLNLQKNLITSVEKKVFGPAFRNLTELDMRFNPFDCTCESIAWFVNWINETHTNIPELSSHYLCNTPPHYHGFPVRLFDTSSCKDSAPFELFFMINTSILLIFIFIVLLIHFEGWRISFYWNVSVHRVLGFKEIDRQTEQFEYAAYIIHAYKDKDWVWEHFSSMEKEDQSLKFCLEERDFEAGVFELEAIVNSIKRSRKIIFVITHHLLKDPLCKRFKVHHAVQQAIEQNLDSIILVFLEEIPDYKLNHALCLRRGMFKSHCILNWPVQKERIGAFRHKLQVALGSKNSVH

With `CCCCc1nc2c(N)nc3ccc([N+](=O)[O-])cc3c2n1Cc1ccc(CN)cc1`, the result in assay [1] was inactive. On Toll-like receptor 7 [2], the EC50 is 560 nM.
As to `CCN(CC)CCCC(C)Nc1ccnc2cc(Cl)ccc12` (centres undefined), the inhibition entry in assay [3] and in [4] was “Active” throughout.
As to `CCCCc1nc2c(N)nc3ccccc3c2n1Cc1ccc(CNC(=O)CCCCC(=O)NCc2ccc(Cn3c(CCCC)nc4c(N)nc5ccccc5c43)cc2)cc1`, the outcome in assay [1] was inactive. On Toll-like receptor 7 [2], the EC50 came out at 110 nM. The Activity entry in the assay with PBMC was “Dose-dependent effect”.
With `CCCCc1nc2c(N)nc3ccc(N)cc3c2n1Cc1ccc(CN)cc1`, the result in [1] was inactive. Further, at Toll-like receptor 7 [2], the EC50 turned out to be 450 nM.
For `CCCCc1nc2c(N)nc3ccc(NC(=O)CCCCCCCCCCC(=O)Nc4ccc5nc(N)c6nc(CCCC)n(Cc7ccc(CN)cc7)c6c5c4)cc3c2n1Cc1ccc(CN)cc1` the same measures were “inactive” and 5400 nM.
As for `CCCCc1nc2c(N)nc3ccc(NC(=O)CCCCC(=O)Nc4ccc5nc(N)c6nc(CCCC)n(Cc7ccc(CN)cc7)c6c5c4)cc3c2n1Cc1ccc(CN)cc1`, the outcome in assay [1] was inactive. At Toll-like receptor 7 [2], the EC50 turned out to be 7240 nM. Also, in the assay with PBMC, the Activity result was “Dose-dependent effect”.
Regarding `Nc1nc2ccccc2c2c1nc(CCCCCCc1nc3c(N)nc4ccccc4c3n1Cc1ccccc1)n2Cc1ccccc1`, the result in [1] was inactive.
Consider `Nc1nc2ccccc2c2c1nc(CCCCCCCCCCc1nc3c(N)nc4ccccc4c3n1Cc1ccccc1)n2Cc1ccccc1`, for which the outcome in assay [1] was inactive.
As for `CCCCc1nc2c(NCCCCCCCCNc3nc4ccccc4c4c3nc(CCCC)n4Cc3ccccc3)nc3ccccc3c2n1Cc1ccccc1`, the outcome in assay [1] was inactive. Also, on Toll-like receptor 7 [2], the EC50 is 560 nM.
On the same counts, the results for `CCCCc1nc2c(NCCCCNc3nc4ccccc4c4c3nc(CCCC)n4Cc3ccccc3)nc3ccccc3c2n1Cc1ccccc1` are “inactive” and 2050 nM.
Turning to `CCCCc1nc2c(NCCCCCCCCCCCCNc3nc4ccccc4c4c3nc(CCCC)n4Cc3ccccc3)nc3ccccc3c2n1Cc1ccccc1`, in assay [1], the result was inactive. For the same compound, the EC50 at Toll-like receptor 7 [2] was determined as 1420 nM. Besides, the Activity result with PBMC was “Dose-dependent effect”.
Regarding `CCCCc1nc2c(NCCCCCCCCCCNc3nc4ccccc4c4c3nc(CCCC)n4Cc3ccccc3)nc3ccccc3c2n1Cc1ccccc1`, the result in assay [1] was inactive. Further, at Toll-like receptor 7 [2], the EC50 stood at 3000 nM.
Turning to `CCCCc1nc2c(N)nc3ccccc3c2n1Cc1ccc(CNC(=O)CCCCCCC(=O)NCc2ccc(Cn3c(CCCC)nc4c(N)nc5ccccc5c43)cc2)cc1`, the outcome in assay [1] was inactive. Further, at Toll-like receptor 7 [2], the EC50 turned out to be 240 nM. The Activity result with PBMC is “Dose-dependent effect”.
As to `CCCCc1nc2c(N)nc3ccccc3c2n1Cc1ccc(CNC(=O)CCCCCCCCCCC(=O)NCc2ccc(Cn3c(CCCC)nc4c(N)nc5ccccc5c43)cc2)cc1`, the result in assay [1] was inactive. Further, the figures for the EC50 on Toll-like receptor 7 [2] and on Toll-like receptor 8 [5] were 170 nM and 4780 nM, respectively. Also, the Activity entry in the assay with PBMC was “Dose-dependent effect”.
With `Nc1nc2ccccc2c2c1nc(CCCc1nc3c(N)nc4ccccc4c3n1Cc1ccccc1)n2Cc1ccccc1`, in assay [1], the result was inactive. In addition, the IC50 at Toll-like receptor 7 [6], at Toll-like receptor 8 [7], on Toll-like receptor 8 [8], on Toll-like receptor 8 [9], at Toll-like receptor 7 [10] and on Toll-like receptor 7 [11] was 50 nM throughout. The IC50 at Toll-like receptor 7 [12], on Toll-like receptor 7 [13], at Toll-like receptor 7 [14], at Toll-like receptor 8 [15], at Toll-like receptor 8 [16] and on Toll-like receptor 8 [17] was 50 nM throughout. Besides, in [18], the inhibition entry was “Active”.
In the case of `CCCCc1nc2c(N)nc3ccc(NC(=O)CCCCCCC(=O)Nc4ccc5nc(N)c6nc(CCCC)n(Cc7ccc(CN)cc7)c6c5c4)cc3c2n1Cc1ccc(CN)cc1`, the result in [1] was inactive. For the same compound, on Toll-like receptor 7 [2], the EC50 was 4020 nM.
As to `Nc1nc2ccccc2c2c1nc(CCCCc1nc3c(N)nc4ccccc4c3n1Cc1ccccc1)n2Cc1ccccc1`, in assay [1], the result was inactive.
